Experimental data from different studies.
Lines come from different studies, so protocols differ.
Target: Glycogen synthase kinase-3 beta (GSK3B, Homo sapiens, UniProt P49841)
Method: competition with immobilised ligand

C[C@@H](c1ccc(-n2cnc3c(N)ncnc32)cc1)N1CCc2nn(C)c(Cc3ccccc3)c2C1=O  remaining binding (binding; 0.1 µM): 58%
CNC(=O)[C@@H]1CC[C@@H](n2c(-c3ccc4cnccc4c3)nc3ccc(C(=O)NCc4cccc(C(N)=O)c4)cc32)C1  remaining binding (binding; 1 µM): 95%
C[C@H]1CCN(c2nccc(-c3cnn4ncccc34)n2)C1  remaining binding (binding; 1 µM): 98%
CN(C)CC#Cc1ccc(OCCCc2sc(N3CCc4cccc(C(=O)Nc5nc6ccccc6s5)c4C3)nc2C(=O)O)c(F)c1  remaining binding (cell-free assay; 1 µM): 93%
COc1ncc2cc3ccccc3nc2c1C#N  remaining binding (cell-free assay; 5 µM): 99%
O=C(NCCCN1CCOCC1)c1ccc(Nc2nccc(-c3cc4ccccc4s3)n2)cc1  remaining binding (binding; 1 µM): 73%
C[C@H](c1ccnc(Nc2nc3ccc(-c4cc(N(C)C)ncn4)cc3[nH]2)c1)N1CCN(C(=O)CC(F)(F)F)CC1  remaining binding (cell-free assay; 0.1 µM): 100%
FC(F)(F)Oc1cccc(-c2cnc3ccc(-c4ccncc4)nn23)c1  remaining binding (cell-free assay; 5 µM): 78%
O=C(c1ccc(Nc2nccc(-c3cc4ccccc4s3)n2)cc1)N1CCC(N2CCCC2)CC1  remaining binding (binding; 1 µM): 95%
O=C(Nc1c[nH]nc1C(=O)NC1CCNCC1)c1cc(F)cc(F)c1  remaining binding (binding; 1 µM): 0.5%
Cc1nc(Cc2cccc(C(F)(F)F)c2)sc1-c1ccc(C(N)=O)nc1  remaining binding (cell-free assay; 1 µM): 100%
O=C(c1ccc(Nc2ncc(Cl)c(-c3ccc(Cl)s3)n2)cc1)N1CCC(N2CCCC2)CC1  remaining binding (binding; 1 µM): 60%
CC(C)(C)c1ccc(-c2nc(CBr)nn2-c2cccc(O)c2)cc1  remaining binding (cell-free assay; 10 µM): 81%
COC(=O)Nc1nc2ccc(C(=O)c3ccccc3)cc2[nH]1  remaining binding (cell-free assay; 10 µM): 35%
C=CC(=O)N1CCC(C(=O)NCC(=O)N2CCN(c3nc(-c4cnc(N)nc4C(F)F)nc(N4CCOCC4)n3)CC2)CC1  remaining binding (binding; 1 µM): 74%
CN([C@@H]1CCc2c(CC(=O)O)c3ccccc3n2C1)S(=O)(=O)c1ccc(F)cc1  remaining binding (cell-free assay; 1 µM): 93%
F[C@@H]1CCN(c2nccc(-c3cnn4ncccc34)n2)C1  remaining binding (binding; 1 µM): 75%
COc1cc(-c2cn(C3CCc4ccccc4N(CC(F)(F)F)C3=O)nn2)ccc1-n1ccc(C)n1 (stereo not shown)  remaining binding (cell-free assay; 1 µM): 85%
C[C@@H]1CN(c2ccc3ncc(-c4ccc5[nH]nc(C6CC6)c5c4)n3n2)C[C@H](C)O1  remaining binding (binding; 50 nM): 76%
